An excerpt weighted towards active compounds, which were near 3.5% of everything screened.
RGS4 inh = human RGS4 inhibition; P49798; HEK293 M3R/RGS4 inducible, Fluo-4 calcium flux; hits give high values; triggered by carbachol at its EC20; B-score at 10 µM; hit rate 0.45% among 310,000; AID 463165;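 active means B-score, a plate-corrected calcium signal, over three deviations above library mean, with baseline fluorescence within five deviations of library mean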;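 further: RGS4 expression induced by doxycycline in cells with stable M3 receptor; B-score is computed from the integrated fluorescence ratio over baseline after carbachol; higher B-score means a larger calcium signal and so more RGS4 inhibition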
Target sequence (P49798 whole entry, looked up): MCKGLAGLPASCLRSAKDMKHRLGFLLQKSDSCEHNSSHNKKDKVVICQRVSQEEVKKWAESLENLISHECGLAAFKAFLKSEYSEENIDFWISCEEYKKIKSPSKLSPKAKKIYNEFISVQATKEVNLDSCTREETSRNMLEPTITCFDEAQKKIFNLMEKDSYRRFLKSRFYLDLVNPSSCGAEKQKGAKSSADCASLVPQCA
MrgX1 antagonist = human MrgX1 receptor antagonism, primary screen; MRGX1-HEK293 calcium flux, Fluo-4, BAM8-22 antagonism; hits give low values; B-score at 10 µM; hit rate 1.3% among 310,000; AID 588676;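 active means calcium-response B-score plate-corrected more than 3 library SD below zero, starting fluorescence within 5 deviations, no agonist response on first addition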;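 further: peak minus trough fluorescence over baseline after final BAM8-22 challenge near maximal dose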
Target sequence (Q96LB2 whole entry, looked up): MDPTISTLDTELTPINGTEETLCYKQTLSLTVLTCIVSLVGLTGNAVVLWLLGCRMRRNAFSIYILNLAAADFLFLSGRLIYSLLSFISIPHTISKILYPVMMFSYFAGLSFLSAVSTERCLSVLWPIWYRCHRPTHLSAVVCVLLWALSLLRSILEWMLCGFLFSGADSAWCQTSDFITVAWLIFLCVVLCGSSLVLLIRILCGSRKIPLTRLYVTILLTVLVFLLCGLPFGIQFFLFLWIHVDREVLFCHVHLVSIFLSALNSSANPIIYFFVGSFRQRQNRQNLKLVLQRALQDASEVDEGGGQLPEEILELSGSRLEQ
RGS4 act = RGS4 potentiation or activation. HEK293 M3R/inducible RGS4, carbachol calcium flux Fluo4; hits give low values. AID 463111. hit rate 0.92% among 310,000. B-score at 10 µM;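 active means B-score of the integrated calcium signal more than 4 SD below the library mean, with starting fluorescence not abnormally high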;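 further: negative B-score means reduced calcium response which marks RGS4 activation or potentiation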
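Also added: carbachol at ECmax as muscarinic agonist stimulus; Assay system: HEK293 cells with stable M3R and inducible RGS4; Timing: overnight RGS4 induction, 30 min dye load 37 °C, 20 min compound RT; Measured by: Fluo4-AM (2 µM) calcium-flux fluorescence, kinetic read.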
MrgX1 agonist = activates human MrgX1 receptor signaling; hit rate 0.44% among 310,000; AID 588627; B-score at 10 µM; MrgX1-HEK293 cells, Fluo-4 calcium fluorescence, agonist mode; hits give high values; Q96LB2;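 active means calcium response B-score plate-corrected fluorescence ratio at least 3 library SD, with starting fluorescence B-score inside 5 SD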
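Assay system: stable human MrgX1 HEK293 cell line. Quantity: 15,000 cells per well. Schedule: cells plated overnight, dye loaded 0.5 h 37 °C, 0.5 h room temperature. Detection: Fluo-4 NW calcium-flux fluorescence, kinetic read. Read-out basis: peak-minus-minimum fluorescence over baseline, converted to B scores. Control set: positive and negative control wells on each plate.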
MrgX1 allo act = allosterically activates human MrgX1 receptor signaling | MrgX1-HEK293, Fluo-4 calcium flux, FDSS; hits give high values | B-score at 10 µM | hit rate 0.63% among 310,000 | AID 588675;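 active means plate-corrected calcium response at least 3 library SD above typical, normal starting fluorescence, not activating the receptor alone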;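 further: compound read alongside a low EC10 to EC30 dose of BAM8-22 agonist; peak minus trough fluorescence over baseline measured at the second addition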
MrgX1 antag conf = human MrgX1 receptor antagonism, re-confirmation screen | hit rate 19% among 2,300 | shares compounds with MrgX1 antagonist | remaining BAM8-22 calcium response % of control (hits give low values), % at 10 µM | MrgX1-HEK293, BAM8-22 calcium flux, Fluo-4; hits give low values;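 active means remaining agonist calcium response no higher than 100% minus 3 SD of agonist-only control wells, with starting fluorescence near control levels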;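 further: agonist BAM8-22 given at a near maximal EC90 to ECmax level; peak minus minimum fluorescence divided by baseline after agonist addition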
HEK293 Ca flux = MrgX1 antagonist counter-screen hit in parental HEK293 cells | shares compounds with MrgX1 antagonist | Fluo-4 calcium fluorescence, FDSS | fluorescence ratio F(max-min)/F0 at 10 µM | hit rate 2% among 4,000 | AID 624111;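 active means duplicate-averaged calcium fluorescence ratio at least three times the standard deviation of buffer wells, a nonspecific response in parental cells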
HEK293 Ca counter = MrgX1 allosteric activator counter-screen hit in parental HEK293 cells | AID 624114 | hit rate 0.4% among 4,000 | parental HEK293 calcium flux, Fluo-4 fluorescence ratio; hits give high values | fluorescence ratio F(max-min)/F0 at 10 µM | shares compounds with MrgX1 antagonist;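 active means calcium fluorescence ratio, averaged over duplicates, at least 3 SD of the buffer-well ratio, meaning a nonspecific response in receptor-free cells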;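 further: untransfected parental HEK293 lacking MrgX1 used as counterscreen for MrgX1 allosteric activators; fluorescence change taken during the second addition on a kinetic imager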
HEK293 Ca cntr2 = MrgX1 activator counter-screen hit in parental HEK293 cells. fluorescence ratio F(max-min)/F0 at 10 µM. Fluo-4 calcium fluorescence (FDSS); hits give high values. shares compounds with MrgX1 antagonist. hit rate 8.7% among 4,000;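 active means calcium fluorescence ratio at least three times the spread of buffer wells, meaning a non-specific response in parental cells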
Large screens that a line does not name were inactive (follow-up assays come after a bar, where shown).

Cc1ccc(Cl)cc1NC(=O)[C@@H]1CCC(=O)N1C1OC(=O)c2ccccc21 (stereo not given in full)	MrgX1 antagonist -9.92 | MrgX1 antag conf 84.3% | HEK293 Ca flux inactive | HEK293 Ca counter inactive | HEK293 Ca cntr2 inactive
O=C(O)c1ccc2ncsc2c1	MrgX1 antagonist -5.64 | MrgX1 antag conf 67.8% | HEK293 Ca flux inactive | HEK293 Ca counter inactive | HEK293 Ca cntr2 inactive
COc1ccc(NC(=O)c2nnn(Cc3ccc(SC)cc3)c2N)c(OC)c1	MrgX1 antagonist -4.7 | MrgX1 antag conf inactive | HEK293 Ca flux inactive | HEK293 Ca counter inactive | HEK293 Ca cntr2 inactive
CN(CCO)c1cnccn1	none
COc1cc(NC(=O)c2ccccc2-c2ccccc2)cc(OC)c1OC	none
O=C(O)C(NS(=O)(=O)c1ccc(F)cc1)c1ccccc1 (stereo not given)	none
CCOC(=O)C1CCCN(S(=O)(=O)c2cc3c4c(c2)CCN4C(=O)CC3)C1 (stereo not given)	MrgX1 antagonist -4.8 | MrgX1 antag conf inactive | HEK293 Ca flux inactive | HEK293 Ca counter inactive | HEK293 Ca cntr2 inactive
COc1ccc(C)cc1N(CC(=O)Nc1ccc(S(=O)(=O)N2CCOCC2)cc1)S(C)(=O)=O	MrgX1 antagonist -5.2 | MrgX1 antag conf inactive | HEK293 Ca flux inactive | HEK293 Ca counter inactive | HEK293 Ca cntr2 inactive
Cc1ccc2oc(-c3cccc(N)c3)nc2c1	MrgX1 antagonist -6.2 | MrgX1 antag conf inactive | HEK293 Ca flux inactive | HEK293 Ca counter inactive | HEK293 Ca cntr2 inactive
COc1c2c(nc3ccccc13)OC(C(C)(O)COC(C)=O)C2 (stereo not given)	MrgX1 antagonist -6.5 | MrgX1 antag conf inactive | HEK293 Ca flux inactive | HEK293 Ca counter inactive | HEK293 Ca cntr2 inactive
CC1CCN(CCCNC(=O)CCNC(=O)Cn2cnc3ccccc3c2=O)CC1	none
CCOC(=O)/C(C#N)=C/c1cn(CCC(=O)O)nc1-c1ccc(OC)cc1	none
COc1cccc(S(=O)(=O)Nc2cccc(C(=O)N3CCCC3)c2)c1	none
CCCCN1C(=O)c2ccc(C(=O)NCCN3C(=O)S/C(=C\c4cccnc4)C3=O)cc2C1=O	none
CCC(=O)Nc1ccc(S(=O)(=O)N2CCc3ccccc32)cc1	none
NC(=O)c1ccsc1NC(=O)CCS(=O)(=O)c1ccc(F)cc1	MrgX1 antagonist -5.89 | MrgX1 antag conf 79.6% | HEK293 Ca flux inactive | HEK293 Ca counter inactive | HEK293 Ca cntr2 inactive
O=S(=O)(c1ccc(N2CCN(CCO)CC2)nc1)N1CCOCC1	none
Cc1ccc(NC(=O)COC(=O)Cc2ccsc2)cc1S(=O)(=O)N1CCOCC1	MrgX1 antagonist -5.43 | MrgX1 antag conf inactive | HEK293 Ca flux inactive | HEK293 Ca counter inactive | HEK293 Ca cntr2 inactive
CCOc1cc(C(=O)NC(=S)Nn2cnnc2)cc(OCC)c1OCC	MrgX1 antagonist -4.5 | MrgX1 antag conf inactive | HEK293 Ca flux inactive | HEK293 Ca counter inactive | HEK293 Ca cntr2 inactive
COc1ccc(C)cc1S(=O)(=O)N(CC(=O)N1CCCC1)c1ccccc1	MrgX1 antagonist -5.8 | MrgX1 antag conf inactive | HEK293 Ca flux inactive | HEK293 Ca counter inactive | HEK293 Ca cntr2 inactive
COc1ccc(-c2nc(C3CCCCC3)c3cc(OC)ccc3n2)cc1	MrgX1 antagonist -5 | MrgX1 antag conf inactive | HEK293 Ca flux inactive | HEK293 Ca counter inactive | HEK293 Ca cntr2 inactive
N#Cc1ccc(OS(=O)(=O)c2ccc(-c3ccon3)s2)cc1	MrgX1 antagonist -4.68 | MrgX1 antag conf inactive | HEK293 Ca flux inactive | HEK293 Ca counter inactive | HEK293 Ca cntr2 inactive
N=c1c(S(=O)(=O)c2ccc(Br)cc2)cc2c(=O)n3ccccc3nc2n1Cc1ccco1	MrgX1 antagonist -4.6 | MrgX1 antag conf 82% | HEK293 Ca flux inactive | HEK293 Ca counter inactive | HEK293 Ca cntr2 inactive
O=C(CSc1ccccn1)Nc1nc2ccccc2s1	MrgX1 antagonist -7.6 | MrgX1 antag conf 85% | HEK293 Ca flux inactive | HEK293 Ca counter inactive | HEK293 Ca cntr2 inactive

High-throughput results as filed in PubChem BioAssay.
